ChEMBL document CHEMBL1142148, “Antibiotic susceptibility profile of bifidobacteria as affected by oxgall, acid, and hydrogen peroxide stress” (2007)

Legend:
Bifidobacterium longum [1] = experiment: Antimicrobial activity against 60 min 1 M HCl-stressed Bifidobacterium longum ATCC 15707 after 18 hrs; assay type: functional
Summary of the method: (§1)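 Mid-log MRS culture pelleted and resuspended in MRS broth brought to pH 2.0 with 1 M HCl, held anaerobically at 37°C for 60 min, then subcultured in MRS (pH 6.5) for 24 h anaerobically before MIC testing by broth microdilution (as for unstressed cells). Table footnote gives 18 h anaerobic regrowth after the stress. MIC is the median of four repetitions.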

Bifidobacterium breve [2] = experiment: Antimicrobial activity against Bifidobacterium breve R0070; assay type: functional
Summary of the method: (§2)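 Broth microdilution in MRS plus 0.05% L-cysteine-HCl. Mid-log culture adjusted to OD650 0.1, giving about 2.5 × 10^4 to 5.0 × 10^4 CFU/well, then added to twofold serial dilutions of agent. Plates incubated anaerobically at 37°C for 18 h and read at OD650. MIC is the lowest concentration matching the uninoculated blank OD, taken as the median of four repeats.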

[3] = test system: Bifidobacterium thermophilum; experiment: Antimicrobial activity against Bifidobacterium thermophilum ATCC 25866; assay type: functional; summary of the method: as §2
Bifidobacterium longum [4] = experiment: Antimicrobial activity against 90 mins oxgall-stressed Bifidobacterium longum R0175 after 18 hrs; assay type: functional
Summary of the method: (§3)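 Cells pelleted from mid-log MRS culture and resuspended in MRS (initial pH 6.5) with 0.3% (wt/vol) oxgall for 90 min anaerobically at 37°C. They were then regrown in MRS pH 6.5 for 24 h (footnote: 18 h) anaerobically and tested for MIC by the same broth microdilution assay. Median of four repetitions.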

[5] = test system: Bifidobacterium pseudolongum; experiment: Antimicrobial activity against 90 mins oxgall-stressed Bifidobacterium pseudolongum ATCC 25562 after 18 hrs; assay type: functional; summary of the method: as §3
Bifidobacterium breve [6] = experiment: Antimicrobial activity against 90 mins oxgall-stressed Bifidobacterium breve R0070 after 18 hrs; assay type: functional; summary of the method: as §3
Bifidobacterium longum [7] = experiment: Antimicrobial activity against Bifidobacterium longum P/N 601377; assay type: functional; summary of the method: as §2
Bifidobacterium longum [8] = experiment: Antimicrobial activity against Bifidobacterium longum R0175; assay type: functional; summary of the method: as §2
Bifidobacterium animalis [9] = experiment: Antimicrobial activity against 90 mins hydrogen peroxide-stressed Bifidobacterium animalis ATCC 27536 after 18 hrs; assay type: functional
Summary of the method: (§4)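 Stress applied for 90 min at 37°C under anaerobic conditions, using MRS (initial pH 6.5) containing H2O2 at each strain's own inhibitory concentration. The H2O2 level was set beforehand by microplate tolerance testing. Challenged cells were regrown in MRS for 24 h (footnote: 18 h) before MIC testing by broth microdilution. Median of four repetitions.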

Bifidobacterium bifidum [10] = experiment: Antimicrobial activity against 90 mins oxgall-stressed Bifidobacterium bifidum BB12 after 18 hrs; assay type: functional; summary of the method: as §3
Bifidobacterium bifidum [11] = experiment: Antimicrobial activity against 60 min 1 M HCl-stressed Bifidobacterium bifidum R0071 after 18 hrs; assay type: functional; summary of the method: as §1
Bifidobacterium animalis [12] = experiment: Antimicrobial activity against Bifidobacterium animalis ATCC 27536; assay type: functional; summary of the method: as §2
Bifidobacterium bifidum [13] = experiment: Antimicrobial activity against 90 mins hydrogen peroxide-stressed Bifidobacterium bifidum R0071 after 18 hrs; assay type: functional; summary of the method: as §4
[14] = test system: Bifidobacterium thermophilum; experiment: Antimicrobial activity against 90 mins oxgall-stressed Bifidobacterium thermophilum ATCC 25866 after 18 hrs; assay type: functional; summary of the method: as §3
Bifidobacterium longum [15] = experiment: Antimicrobial activity against Bifidobacterium longum ATCC 15707; assay type: functional; summary of the method: as §2
[16] = test system: Bifidobacterium pseudolongum; experiment: Antimicrobial activity against 60 min 1 M HCl-stressed Bifidobacterium pseudolongum ATCC 25562 after 18 hrs; assay type: functional; summary of the method: as §1
[17] = Antimicrobial activity against 90 mins oxgall-stressed Bifidobacterium infantis ATCC 15697 after 18 hrs; assay type: functional, Bifidobacterium longum subsp. infantis; conditions: Bifidobacterium longum; summary of the method: as §3
Bifidobacterium bifidum [18] = experiment: Antimicrobial activity against Bifidobacterium bifidum R0071; assay type: functional; summary of the method: as §2
Bifidobacterium breve [19] = experiment: Antimicrobial activity against 60 min 1 M HCl-stressed Bifidobacterium breve ATCC 15700 after 18 hrs; assay type: functional; summary of the method: as §1
Bifidobacterium longum [20] = experiment: Antimicrobial activity against 90 mins oxgall-stressed Bifidobacterium longum ATCC 15707 after 18 hrs; assay type: functional; summary of the method: as §3
Bifidobacterium longum [21] = experiment: Antimicrobial activity against 60 min 1 M HCl-stressed Bifidobacterium longum P/N 601377 after 18 hrs; assay type: functional; summary of the method: as §1
Bifidobacterium bifidum [22] = experiment: Antimicrobial activity against 90 mins hydrogen peroxide-stressed Bifidobacterium bifidum BB12 after 18 hrs; assay type: functional; summary of the method: as §4
Bifidobacterium longum [23] = experiment: Antimicrobial activity against 90 mins hydrogen peroxide-stressed Bifidobacterium longum P/N 601377 after 18 hrs; assay type: functional; summary of the method: as §4
[24] = Antimicrobial activity against Bifidobacterium infantis ATCC 15697; assay type: functional, Bifidobacterium longum subsp. infantis; conditions: Bifidobacterium longum; summary of the method: as §2
Bifidobacterium bifidum [25] = experiment: Antimicrobial activity against 60 min 1 M HCl-stressed Bifidobacterium bifidum BB12 after 18 hrs; assay type: functional; summary of the method: as §1
Bifidobacterium longum [26] = experiment: Antimicrobial activity against 90 mins hydrogen peroxide-stressed Bifidobacterium longum ATCC 15707 after 18 hrs; assay type: functional; summary of the method: as §4
Bifidobacterium bifidum [27] = experiment: Antimicrobial activity against Bifidobacterium bifidum BB12; assay type: functional; summary of the method: as §2
Bifidobacterium longum [28] = experiment: Antimicrobial activity against 90 mins hydrogen peroxide-stressed Bifidobacterium longum R0175 after 18 hrs; assay type: functional; summary of the method: as §4
Bifidobacterium animalis [29] = experiment: Antimicrobial activity against 90 mins oxgall-stressed Bifidobacterium animalis ATCC 27536 after 18 hrs; assay type: functional; summary of the method: as §3
Bifidobacterium breve [30] = experiment: Antimicrobial activity against 90 mins hydrogen peroxide-stressed Bifidobacterium breve R0070 after 18 hrs; assay type: functional; summary of the method: as §4
[31] = Antimicrobial activity against 60 min 1 M HCl-stressed Bifidobacterium infantis ATCC 15697 after 18 hrs; assay type: functional, Bifidobacterium longum subsp. infantis; conditions: Bifidobacterium longum; summary of the method: as §1
[32] = test system: Bifidobacterium pseudolongum; experiment: Antimicrobial activity against Bifidobacterium pseudolongum ATCC 25562; assay type: functional; summary of the method: as §2
[33] = test system: Bifidobacterium thermophilum; experiment: Antimicrobial activity against 90 mins hydrogen peroxide-stressed Bifidobacterium thermophilum ATCC 25866 after 18 hrs; assay type: functional; summary of the method: as §4
Bifidobacterium breve [34] = experiment: Antimicrobial activity against 90 mins hydrogen peroxide-stressed Bifidobacterium breve ATCC 15700 after 18 hrs; assay type: functional; summary of the method: as §4
Bifidobacterium breve [35] = experiment: Antimicrobial activity against 90 mins oxgall-stressed Bifidobacterium breve ATCC 15700 after 18 hrs; assay type: functional; summary of the method: as §3
Bifidobacterium longum [36] = experiment: Antimicrobial activity against 90 mins oxgall-stressed Bifidobacterium longum ATCC 15708 after 18 hrs; assay type: functional; summary of the method: as §3
[37] = test system: Bifidobacterium thermophilum; experiment: Antimicrobial activity against 60 min 1 M HCl-stressed Bifidobacterium thermophilum ATCC 25866 after 18 hrs; assay type: functional; summary of the method: as §1
Bifidobacterium longum [38] = experiment: Antimicrobial activity against Bifidobacterium longum ATCC 15708; assay type: functional; summary of the method: as §2
Bifidobacterium longum [39] = experiment: Antimicrobial activity against 90 mins oxgall-stressed Bifidobacterium longum P/N 601377 after 18 hrs; assay type: functional; summary of the method: as §3
Bifidobacterium bifidum [40] = experiment: Antimicrobial activity against Bifidobacterium bifidum ATCC 15696; assay type: functional; summary of the method: as §2
Bifidobacterium breve [41] = experiment: Antimicrobial activity against Bifidobacterium breve ATCC 15700; assay type: functional; summary of the method: as §2
Bifidobacterium animalis [42] = experiment: Antimicrobial activity against 60 min 1 M HCl-stressed Bifidobacterium animalis ATCC 27536 after 18 hrs; assay type: functional; summary of the method: as §1
Bifidobacterium bifidum [43] = experiment: Antimicrobial activity against 90 mins oxgall-stressed Bifidobacterium bifidum ATCC 15696 after 18 hrs; assay type: functional; summary of the method: as §3
Bifidobacterium bifidum [44] = experiment: Antimicrobial activity against 90 mins oxgall-stressed Bifidobacterium bifidum R0071 after 18 hrs; assay type: functional; summary of the method: as §3
Bifidobacterium longum [45] = experiment: Antimicrobial activity against 90 mins hydrogen peroxide-stressed Bifidobacterium longum ATCC 15708 after 18 hrs; assay type: functional; summary of the method: as §4
Bifidobacterium longum [46] = experiment: Antimicrobial activity against 60 min 1 M HCl-stressed Bifidobacterium longum R0175 after 18 hrs; assay type: functional; summary of the method: as §1
Bifidobacterium breve [47] = experiment: Antimicrobial activity against 60 min 1 M HCl-stressed Bifidobacterium breve R0070 after 18 hrs; assay type: functional; summary of the method: as §1

Measured: MIC

CN[C@H](CC(C)C)C(=O)N[C@H]1C(=O)N[C@@H](CC(N)=O)C(=O)N[C@H]2C(=O)N[C@H]3C(=O)N[C@H](C(=O)N[C@H](C(=O)O)c4cc(O)cc(O)c4-c4cc3ccc4O)[C@H](O)c3ccc(c(Cl)c3)Oc3cc2cc(c3O[C@@H]2O[C@H](CO)[C@@H](O)[C@H](O)[C@H]2O[C@H]2C[C@](C)(N)[C@H](O)[C@H](C)O2)Oc2ccc(cc2Cl)[C@H]1O [VANCOMYCIN]
0.98 µg/mL: [5] | [16] | [17] | [31] | Bifidobacterium longum [36] | Bifidobacterium longum [46]
500 µg/mL: Bifidobacterium breve [2] | Bifidobacterium longum [8] | Bifidobacterium animalis [12] | Bifidobacterium longum [15] | Bifidobacterium bifidum [18] | Bifidobacterium longum [38]
> 500 µg/mL: Bifidobacterium longum [1] | [3] | Bifidobacterium longum [4] | Bifidobacterium breve [6] | Bifidobacterium longum [7] | Bifidobacterium animalis [9] | Bifidobacterium bifidum [10] | Bifidobacterium bifidum [11] | Bifidobacterium bifidum [13] | [14] | Bifidobacterium breve [19] | Bifidobacterium longum [20] | Bifidobacterium longum [21] | Bifidobacterium bifidum [22] | Bifidobacterium longum [23] | [24] | Bifidobacterium bifidum [25] | Bifidobacterium longum [26] | Bifidobacterium bifidum [27] | Bifidobacterium longum [28] | Bifidobacterium breve [30] | [32] | [33] | Bifidobacterium breve [34] | Bifidobacterium breve [35] | [37] | Bifidobacterium longum [39] | Bifidobacterium bifidum [40] | Bifidobacterium breve [41] | Bifidobacterium animalis [42] | Bifidobacterium bifidum [43] | Bifidobacterium bifidum [44] | Bifidobacterium longum [45] | Bifidobacterium breve [47]
1.9 µg/mL: Bifidobacterium animalis [29]
